Test results taken from ChEMBL document CHEMBL1921766, “Orally active zwitterionic factor Xa inhibitors with long duration of action” (Bioorg Med Chem Lett, 2011).
Converted amounts (≈) assume the structure as drawn.

Tests used:
[1] = Solubility of the compound in Japanese pharmacopoeia first fluid at pH 1.2 at 10 mM after 12 hrs; format: physicochemical
In short: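 Solubility measured in Japanese Pharmacopoeia First Fluid, pH 1.2.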

[2] = Solubility of the compound in Japanese pharmacopoeia second fluid at pH 6.8 at 10 mM after 12 hrs; format: physicochemical
In short: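 Solubility measured in Japanese Pharmacopoeia Second Fluid, pH 6.8.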

[3] = Metabolic stability in human liver microsomes at 1 uM after 20 to 30 mins by LC/MS/MS analysis in presence of NADPH; format: ADME, Microsome; details: read-out: Stability
In short: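 Metabolic stability read as percent remaining after incubation with human liver microsomes in vitro.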

[4] = 1-Octanol-phosphate buffered saline distribution coefficient, log D of the compound at pH 7.4 after 30 mins by shake flask method; format: physicochemical
In short: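 Log D measured as the partition between 1-octanol and phosphate buffered saline, pH 7.4.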

[5] = AUC in monkey serum at 1 mg/kg, po by LC-MS/MS analysis; format: ADME, organism-based, Macaca mulatta; parameters: dose 1 mg/kg, route oral; details: rhesus monkey
In short: (§1)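 Oral dosing of fasting monkeys (two animals) at 1.0 mg/kg, given as HCl salts. Plasma was sampled at 0.5, 1, 2, 4, 8 and 24 h for ex vivo anti-fXa inhibition (%) and for drug concentration. AUC, Cmax, C24 h and the Cmax/C24 h ratio were taken from the plasma concentrations.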

[6] = Cmax in monkey serum at 1 mg/kg, po by LC-MS/MS analysis; format: ADME, organism-based, Macaca mulatta; parameters: dose 1 mg/kg, route oral; details: rhesus monkey; in short: as §1
[7] = Drug level in monkey serum at 1 mg/kg, po at 24 hrs by LC-MS/MS analysis; format: ADME, organism-based, Macaca mulatta; parameters: dose 1 mg/kg, route oral; details: rhesus monkey, read-out: Drug uptake; in short: as §1

SMILES | solubility at 12 h, 10000 µM [1] [µg/mL] | solubility at 12 h, 10000 µM [2] [µg/mL] | remaining at 1 µM [3] [%] | logD at 0.5 h [4] | AUC [5] [ng·h/mL] | Cmax [6] [ng/mL] | concentration at 24 h [7] [ng/mL]
CN1CCc2nc(C(=O)Nc3c(CNC(=O)c4ccc(Cl)s4)cccc3C(N)=O)sc2C1 | 740 (≈ 1510 µM) | 710 (≈ 1450 µM) | 94 | – | – | – | –
CN1CCc2nc(C(=O)Nc3cc(C(=O)O)ccc3CNC(=O)c3ccc(Cl)s3)sc2C1 | 55 (≈ 112 µM) | > 850 | 71 | -0.29 | – | – | –
CC(CF)N1CCc2nc(C(=O)Nc3cc(C(=O)O)ccc3CNC(=O)c3ccc(Cl)s3)sc2C1 (stereo unspecified) | 160 (≈ 298 µM) | 580 (≈ 1080 µM) | 94 | 0.45 | – | – | –
CNC(=O)c1ccc(CNC(=O)c2ccc(Cl)s2)c(NC(=O)c2nc3c(s2)CN(C)CC3)c1 | 140 (≈ 278 µM) | 2.7 (≈ 5.36 µM) | 85 | – | – | – | –
CN1CCc2nc(C(=O)Nc3cc(C(=O)O)ccc3CNC(=O)c3ccc(Cl)s3)sc2C1.Cl | – | – | – | – | 247 | 25.8 | 4
CC(C)N1CCc2nc(C(=O)Nc3c(CNC(=O)c4ccc(Cl)s4)cccc3C(=O)O)sc2C1.Cl | – | – | – | – | 221 | 50.5 | 2
CN1CCc2nc(C(=O)Nc3ccccc3CNC(=O)c3ccc(Cl)s3)sc2C1 | – | – | 53 | – | – | – | –
CN1CCc2nc(C(=O)Nc3cc(C(=O)NS(C)(=O)=O)ccc3CNC(=O)c3ccc(Cl)s3)sc2C1 | 990 (≈ 1740 µM) | 1000 (≈ 1760 µM) | – | – | – | – | –
O=C(NCc1cccc(C(=O)O)c1NC(=O)c1nc2c(s1)COCC2)c1ccc(Cl)s1 | 2 (≈ 4.18 µM) | 930 (≈ 1950 µM) | 57 | -0.12 | – | – | –
CN1CCc2nc(C(=O)Nc3c(CNC(=O)c4ccc(Cl)s4)cccc3C(N)=O)sc2C1.Cl | – | – | – | – | 285 | 109 | –
CN1CCc2nc(C(=O)Nc3cc(C(N)=O)ccc3CNC(=O)c3ccc(Cl)s3)sc2C1 | 30 (≈ 61.2 µM) | < 2.4 | 77 | – | – | – | –
CN1CCc2nc(C(=O)Nc3cc(-c4nnn[nH]4)ccc3CNC(=O)c3ccc(Cl)s3)sc2C1 | 320 (≈ 621 µM) | 470 (≈ 913 µM) | – | – | – | – | –
O=C(O)c1ccc(CNC(=O)c2ccc(Cl)s2)c(NC(=O)c2nc3c(s2)COCC3)c1 | 2 (≈ 4.18 µM) | 950 (≈ 1990 µM) | 82 | 0.02 | – | – | –
CC(C)N1CCc2nc(C(=O)Nc3c(CNC(=O)c4ccc(Cl)s4)cccc3C(=O)O)sc2C1 | 1000 (≈ 1930 µM) | 1000 (≈ 1930 µM) | 96 | 0.28 | – | – | –
COCC(C)N1CCc2nc(C(=O)Nc3cc(C(=O)O)ccc3CNC(=O)c3ccc(Cl)s3)sc2C1 (stereo unspecified) | 610 (≈ 1110 µM) | 1000 (≈ 1820 µM) | 100 | 0.41 | – | – | –
CCN1CCc2nc(C(=O)Nc3cc(C(=O)O)ccc3CNC(=O)c3ccc(Cl)s3)sc2C1 | 230 (≈ 455 µM) | 1000 (≈ 1980 µM) | 97 | 0.14 | – | – | –
CN1CCc2nc(C(=O)Nc3c(CNC(=O)c4ccc(Cl)s4)cccc3C(=O)O)sc2C1 | 710 (≈ 1450 µM) | > 800 | – | -0.38 | – | – | –
CN1CCc2nc(C(=O)Nc3c(CNC(=O)c4ccc(Cl)s4)cccc3C(=O)N(C)C)sc2C1 | 900 (≈ 1740 µM) | 980 (≈ 1890 µM) | 81 | – | – | – | –
CN1CCc2nc(C(=O)Nc3cc(C(=O)N(C)C)ccc3CNC(=O)c3ccc(Cl)s3)sc2C1 | > 900 | 830 (≈ 1600 µM) | 67 | – | – | – | –
O=C(O)c1ccc(CNC(=O)c2ccc(Cl)s2)c(NC(=O)c2nc3c(s2)CN(C(CF)CF)CC3)c1 | 120 (≈ 216 µM) | 870 (≈ 1570 µM) | 100 | 0.44 | – | – | –
COC(=O)c1ccc(CNC(=O)c2ccc(Cl)s2)c(NC(=O)c2nc3c(s2)CN(C)CC3)c1 | 890 (≈ 1760 µM) | 52 (≈ 103 µM) | 42 | – | – | – | –
CNC(=O)c1cccc(CNC(=O)c2ccc(Cl)s2)c1NC(=O)c1nc2c(s1)CN(C)CC2 | 830 (≈ 1650 µM) | 130 (≈ 258 µM) | 80 | – | – | – | –
CN1CCc2nc(C(=O)Nc3ccc(C(=O)O)cc3CNC(=O)c3ccc(Cl)s3)sc2C1 | 72 (≈ 147 µM) | 13 (≈ 26.5 µM) | 95 | – | – | – | –

More lines, now with the values ahead:

solubility at 12 h, 10000 µM [1] [µg/mL] | solubility at 12 h, 10000 µM [2] [µg/mL] | remaining at 1 µM [3] [%] | logD at 0.5 h [4] | AUC [5] [ng·h/mL] | Cmax [6] [ng/mL] | concentration at 24 h [7] [ng/mL] | SMILES
980 (≈ 1920 µM) | 140 (≈ 274 µM) | 94 | 0.27 | – | – | – | CC(C)N1CCc2nc(C(=O)Nc3cc(C(=O)O)ccc3CCC(=O)Nc3ccc(F)cc3)sc2C1
– | – | – | – | 785 | 98 | 9.5 | CC(C)N1CCc2nc(C(=O)Nc3cc(C(=O)O)ccc3CCC(=O)Nc3ccc(Cl)cn3)sc2C1.Cl
320 (≈ 547 µM) | 130 (≈ 222 µM) | 86 | 1.91 | – | – | – | CC(C)Oc1cc(C(=O)O)cc(NC(=O)c2nc3c(s2)CN(C(C)C)CC3)c1CCC(=O)Nc1ccc(Cl)cc1
– | – | – | – | 1370 | 87 | 26 | CC(C)N1CCc2nc(C(=O)Nc3cc(C(=O)O)ccc3CCC(=O)Nc3ccc(Cl)cc3)sc2C1.Cl
– | – | – | – | 448 | 32 | 6.1 | CC(C)N1CCc2nc(C(=O)Nc3cc(C(=O)O)cc(F)c3CCC(=O)Nc3ccc(Cl)cc3)sc2C1.Cl
1000 (≈ 1900 µM) | 830 (≈ 1570 µM) | 100 | 0.66 | – | – | – | CC(C)N1CCc2nc(C(=O)Nc3c(CCC(=O)Nc4ccc(Cl)cc4)cccc3C(=O)O)sc2C1
– | – | – | – | 724 | 67 | 17 | CC(C)N1CCc2nc(C(=O)Nc3cc(C(=O)O)cc(Cl)c3CCC(=O)Nc3ccc(Cl)cc3)sc2C1.Cl
810 (≈ 1450 µM) | 39 (≈ 70 µM) | 87 | 1.15 | – | – | – | COc1cc(C(=O)O)cc(NC(=O)c2nc3c(s2)CN(C(C)C)CC3)c1CCC(=O)Nc1ccc(Cl)cc1
65 (≈ 114 µM) | 520 (≈ 910 µM) | 88 | 1.08 | – | – | – | CC(C)N1CCc2nc(C(=O)Nc3cc(C(=O)O)ccc3CCC(=O)Nc3ccc(Br)cc3)sc2C1
250 (≈ 500 µM) | 210 (≈ 420 µM) | 92 | -0.28 | – | – | – | CN1CCc2nc(C(=O)Nc3cc(C(=O)O)ccc3CCC(=O)Nc3ccc(Cl)cn3)sc2C1
– | – | – | – | 605 | 67.1 | 7.1 | CC(C)N1CCc2nc(C(=O)Nc3cc(C(=O)O)ccc3CNC(=O)c3ccc(Cl)s3)sc2C1.Cl
700 (≈ 1180 µM) | 310 (≈ 521 µM) | 77 | 1.64 | – | – | – | CC(C)N1CCc2nc(C(=O)Nc3cc(C(=O)O)cc(C(F)(F)F)c3CCC(=O)Nc3ccc(Cl)cc3)sc2C1
970 (≈ 1780 µM) | 11 (≈ 20.2 µM) | 100 | 1.1 | – | – | – | CC(C)N1CCc2nc(C(=O)Nc3cc(C(=O)O)cc(F)c3CCC(=O)Nc3ccc(Cl)cc3)sc2C1
370 (≈ 648 µM) | 3 (≈ 5.25 µM) | 93 | 1.62 | – | – | – | CCOc1cc(C(=O)O)cc(NC(=O)c2nc3c(s2)CN(C(C)C)CC3)c1CCC(=O)Nc1ccc(Cl)cc1
810 (≈ 1530 µM) | 86 (≈ 163 µM) | 100 | 0.23 | – | – | – | CC(C)N1CCc2nc(C(=O)Nc3cc(C(=O)O)ccc3CCC(=O)Nc3ccc(Cl)cn3)sc2C1
430 (≈ 862 µM) | 24 (≈ 48.1 µM) | 95 | 0.27 | – | – | – | CN1CCc2nc(C(=O)Nc3cc(C(=O)O)ccc3CCC(=O)Nc3ccc(Cl)cc3)sc2C1
